Test results: PMC7586407 (Journal of Medicinal Chemistry, 2020)
Values belong to the compound of their own block, whether it stands above or below them.

Columns and labels:
MIF [1] = target: T1, MIF (Homo sapiens, UniProt P14174); assay: FID assay with 7 as fluorescent indicator; type: binding; conditions: 7 50 nM, MIF 100 nM, PBS pH 7.4; calculated from EC50 by eq 1
T1 sequence (P14174 2-115 limits assumed): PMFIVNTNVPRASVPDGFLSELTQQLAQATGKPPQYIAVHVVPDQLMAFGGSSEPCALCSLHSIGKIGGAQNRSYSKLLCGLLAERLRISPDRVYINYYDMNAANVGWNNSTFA

MIF [2] = target: T1, MIF; assay: MIF tautomerase activity assay with 4-HPP as substrate; conditions: for LE (ligand efficiency): LE = 1.4(−log IC50)/N; for LLE (lipophilic ligand efficiency): LLE = pIC50 – C log P
[3] = Fluorescence quantum yield and fluorescence lifetime; type: physicochemical; conditions: relative to 4-MU, excitation 330 nm
A549 cells [4] = assay: MTS cell viability assay; type: cell-based; conditions: concentrations below 20 μM, 24 h of treatment
A549 cells [5] = assay: Colony formation; type: cell-based; conditions: 10 days
In short: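 A549 cells seeded at 100 cells/well in RPMI with 10% FBS and 100 U/mL penicillin/streptomycin, then incubated overnight. Exposed to test compound for 10 days; final DMSO 0.2%, with 0.2% DMSO as vehicle control. Fixed with 4% paraformaldehyde (20 min), stained with 0.5% crystal violet (20 min), photographed and image-analysed. A colony is an aggregate of >50 cells.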

[6] = test system: MIF-induced ERK phosphorylation in A549 cells; assay: MIF-induced ERK phosphorylation, Western blot; type: cell-based; conditions: 10 μM, 150 ng/mL MIF
[7] = target: bovine serum albumin (BSA) (Bos taurus, UniProt P02769); assay: Fluorescence quenching control with BSA; type: binding; conditions: 800 nM BSA, 50 nM fluorophore
MIF [8] = target: T1, MIF; assay: FID assay with 6d as fluorescent indicator; type: binding
MIF–sCD74 interaction = target: T2, MIF–sCD74 interaction (Homo sapiens, UniProt P14174); assay: ELISA of MBP–sCD74 binding to coated MIF; conditions: at concentrations up to 50 μM
T2 sequence (P14174 2-115 limits assumed): T1 sequence (P14174 2-115 limits assumed)
In short: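 Recombinant C-terminal His-tagged human MIF (E. coli-expressed, Ni-purified) coated at 250 nM overnight at 4 °C, then blocked with 2% BSA and washed. His/MBP-purified MBP–sCD74 (500 nM) was premixed with test compound (1–100 μM, added in DMSO) for 10 min at RT, then applied to wells for 30 min at RT. Controls: DMSO vehicle and no-sCD74. Detection used rabbit anti-CD74 (1:1000) then goat anti-rabbit HRP (1:1000), each 30 min at RT.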

Sequence of bovine serum albumin (BSA) (P02769 25-607): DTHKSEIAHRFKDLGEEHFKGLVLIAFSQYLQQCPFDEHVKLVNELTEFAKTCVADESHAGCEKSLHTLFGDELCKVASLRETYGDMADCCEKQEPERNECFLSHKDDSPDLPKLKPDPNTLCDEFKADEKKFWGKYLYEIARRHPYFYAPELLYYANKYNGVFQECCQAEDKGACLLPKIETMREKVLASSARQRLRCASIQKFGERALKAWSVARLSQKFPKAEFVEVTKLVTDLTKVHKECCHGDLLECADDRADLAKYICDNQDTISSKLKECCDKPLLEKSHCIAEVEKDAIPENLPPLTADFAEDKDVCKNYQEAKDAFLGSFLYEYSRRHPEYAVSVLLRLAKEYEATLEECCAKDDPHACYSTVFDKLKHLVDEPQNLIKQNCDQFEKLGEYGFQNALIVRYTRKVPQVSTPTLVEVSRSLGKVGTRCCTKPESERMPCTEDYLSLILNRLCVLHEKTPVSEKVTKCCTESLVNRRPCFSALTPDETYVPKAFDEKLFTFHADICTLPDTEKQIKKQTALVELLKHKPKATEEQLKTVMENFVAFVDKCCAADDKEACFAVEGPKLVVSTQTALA

Kd (MIF [1]): 470 ± 80 nM
Ki (MIF [2]; 4-HPP conversion assay, Ki = IC50/(1 + 0.5/Km)): 440 ± 30 nM
Compound: 4-(4-(isoquinolin-3-yl)-1H-1,2,3-triazol-1-yl)phenol [Compound 10, reference compound]

enhanced potency compared to inhibitor 2 (MIF [2]; Ki ratio vs 2): 10 fold
Compound: O=c1oc2cc(O)ccc2cc1-c1ccccc1 [Compound 6a, 7-Hydroxy-3-phenyl-2H-chromen-2-one]

fluorescence quantum yield [3]: 0.25
Compound: COc1ccc(-c2cc3ccc(O)cc3oc2=O)cc1 [Compound 6d, 7-Hydroxy-3-(4-methoxyphenyl)-2H-chromen-2-one]

fluorescence quantum yield [3]: 0.32
fluorescence quenching by BSA [7]: no fluorescence quenching
IC50 (MIF [2]): 71 ± 3 nM
LE (ligand efficiency) (MIF [2]): 0.37
LLE (lipophilic ligand efficiency) (MIF [2]): 5.80
mode of inhibition (enzyme kinetics) (MIF [2]; Lineweaver–Burk plot vs 4-HPP): binds in competition with 4-HPP
increased potency compared to precursor 6l (MIF [2]; vs 6l): 10 fold
Compound: O=C(O)c1ccc(-c2ccc(-c3cc4ccc(O)cc4oc3=O)cc2)cc1 [Compound 7, 4′-(7-Hydroxy-2-oxo-2H-chromen-3-yl)-[1,1′-biphenyl]-4-carboxylic Acid]
cell viability (A549 cells [4]): did not inhibit cell viability
colony formation (A549 cells [5]; 2.5 μM): significantly lower numbers of colonies
colony formation (A549 cells [5]; 10 μM): significantly lower numbers of colonies
MIF-induced ERK phosphorylation [6]: attenuated MIF-induced ERK phosphorylation

EC50 (MIF [8]): 386 ± 44 nM
inhibition of MIF–sCD74 binding (MIF–sCD74 interaction): did not demonstrate inhibition
LE (ligand efficiency) (MIF [2]): 0.43
LLE (lipophilic ligand efficiency) (MIF [2]): 4.85
Compound: COc1ccc(N2Cc3ccc(O)cc3OC2=O)cc1OC [Compound 8, 3-(3,4-Dimethoxyphenyl)-7-hydroxy-3,4-dihydro-2H-benzo[e][1,3]oxazin-2-one, reference compound]

LE (ligand efficiency) (MIF [2]): 0.30
LLE (lipophilic ligand efficiency) (MIF [2]): 2.05
Compound: O=C(NCc1cn(-c2ccc(O)c(F)c2)nn1)c1cc2cc(Cl)ccc2[nH]1 [Compound 13, 5-chloro-N-((1-(3-fluoro-4-hydroxyphenyl)-1H-1,2,3-triazol-4-yl)methyl)-1H-indole-2-carboxamide, reference compound]
colony formation (A549 cells [5]; 10 μM): inhibited colony formation

inhibition of MIF–sCD74 binding (MIF–sCD74 interaction): did not demonstrate inhibition
Compound: COC(=O)CC1CC(c2ccc(O)cc2)=NO1 (stereo not drawn) [ISO-1, methyl 2-(3-(4-hydroxyphenyl)-4,5-dihydroisoxazol-5-yl)acetate, reference compound]
colony formation (A549 cells [5]; 100 μM): inhibited colony formation
